KCNK9 block – human KCNK9 channel inhibition; Q9NPC2; B-score at 10 µM; HEK293 KCNK9, FluxOR thallium flux fluorescence; stronger effect = lower value; 310,000 tested, 1.2% active; AID 488922;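 active = ratio B-score over 3 SD below the library mean, with starting fluorescence within 5 SD of its mean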;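 also: negative B-score means less thallium flux so channel inhibition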
KCNK3 inh – human KCNK3 channel inhibition, primary screen | O14649 | CHO-KCNK3 thallium flux, FluxOR fluorescence; stronger effect = lower value | B-score at 10 µM | 340,000 tested, 0.84% active;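 active = B-score under library mean minus 4 SD, starting fluorescence ratio at most library mean plus 5 SD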;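 also: more negative B-score means stronger inhibition of thallium flux through KCNK3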
Kir21 inh – inhibitors of mouse Kir2.1 inward-rectifier potassium channel; P35561; HEK293-Kir2.1, FluxOR thallium flux fluorescence; stronger effect = lower value; B-score at 10 µM; 310,000 tested, 0.85% active;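 active = fluorescence ratio B-score at or below minus 3 SD of library scores, with starting-brightness B-score within 2 SD, cut at about -4.2 in these data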;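 also: channel flux triggered by added potassium and thallium sulfate stimulus; B-score of peak minus minimum fluorescence over baseline after thallium stimulus; more negative B-score means stronger Kir2.1 block with less thallium influx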
KCNQ1 pot – potentiates or activates the human KCNQ1 potassium channel. B-score at 10 µM. AID 2648. 310,000 tested, 0.35% active. P51787. CHO-K1 KCNQ1, thallium flux FluxOR fluorescence; stronger effect = higher value;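 active = fluorescence ratio B-score, a plate-corrected score, at least three library SD, with initial intensity B-score within 5 SD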
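Assay system: CHO-K1 cells stably expressing KCNQ1; Medium: assay buffer with matched DMSO; Also added: K+/Tl+ depolarizing stimulus; Dosing: single dose; Timing: dye 90 min, compound 20 min, room temperature; Measured by: kinetic FluxOR thallium fluorescence, 10-s 1-Hz baseline, 110-s post-stimulus read; Read-out: peak-minus-minimum fluorescence over initial fluorescence, negative-control normalized, B-scored.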
hERG rescue – shields human hERG channel from block by proarrhythmic agents; Q12809; CHO-hERG, FluxOR thallium flux, dofetilide IC70 present; activation (rescue from dofetilide block), less the hit threshold, % at 10 µM; 310,000 tested, 0.51% active;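 active = activation above the mean of controls blocked by dofetilide plus 5 SD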;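 also: thallium influx through hERG after potassium depolarization seen as dye fluorescence rise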
KCNQ1 inh – inhibitors of human KCNQ1 potassium channel. P51787. CHO-K1 KCNQ1, FluxOR thallium flux fluorescence; stronger effect = higher value. B-score at 10 µM. 310,000 tested, 1.3% active;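 active = compounds whose thallium flux B-score, printed positive for inhibition, exceeds three library SD while starting fluorescence stays within three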;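 also: channel opened by potassium depolarization with thallium stimulus after 20 min compound exposure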
KCNQ1 block val – confirmation of human KCNQ1 potassium channel inhibitors. 1,600 tested, 93% active. KCNQ1 cell line, FluxOR thallium flux fluorescence. inhibition, % at 10 µM. shares compounds with KCNQ1 inh;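 active = primary screen active, with duplicate mean exceeding buffer control mean plus 3 SD of buffer wells, cut at about 28% in these data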
CHO KCNQ1 ctr – KCNQ1 inhibitor counter-screen hit in parental CHO cells; shares compounds with KCNQ1 inh; parental CHO-K1, FluxOR thallium flux fluorescence ratio; stronger effect = lower value; zero means no signal rise above baseline; fluorescence ratio (Tl flux) at 10 µM; 1,600 tested, 21% active; AID 588366;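 active = mean of duplicate thallium-flux fluorescence ratios in parental host cells more than 5 SD below the buffer control mean, cut at about 0.38 in these data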;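 also: ratio is peak minus minimum fluorescence divided by baseline fluorescence; actives read low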
KCNQ1 APC inh – human KCNQ1 inhibition validated by electrophysiology; shares compounds with KCNQ1 inh; KCNQ1-CHO cells, automated patch clamp current; calls only at 10 µM; 490 tested, 20% active; AID 624120;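 active = KCNQ1 current drop exceeding 3 SD of negative control wells, seen in both duplicate runs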;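 also: steady state current during a 2 s step from -80 to +40 mV; negative values mean current inhibition and positive values mean potentiation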
KCNQ2 inh – selectivity of KCNQ1 inhibitors: inhibition of rat KCNQ2 channel | shares compounds with KCNQ1 inh | KCNQ2 cells, FluxOR thallium flux fluorescence | inhibition, % at 10 µM | 1,600 tested, 71% active;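 active = mean percent inhibition of the KCNQ2 thallium signal more than 5 SD above the buffer-only control wells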;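 also: KCNQ2 expressed in CHO cells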
Target sequence (O88943 whole entry, looked up): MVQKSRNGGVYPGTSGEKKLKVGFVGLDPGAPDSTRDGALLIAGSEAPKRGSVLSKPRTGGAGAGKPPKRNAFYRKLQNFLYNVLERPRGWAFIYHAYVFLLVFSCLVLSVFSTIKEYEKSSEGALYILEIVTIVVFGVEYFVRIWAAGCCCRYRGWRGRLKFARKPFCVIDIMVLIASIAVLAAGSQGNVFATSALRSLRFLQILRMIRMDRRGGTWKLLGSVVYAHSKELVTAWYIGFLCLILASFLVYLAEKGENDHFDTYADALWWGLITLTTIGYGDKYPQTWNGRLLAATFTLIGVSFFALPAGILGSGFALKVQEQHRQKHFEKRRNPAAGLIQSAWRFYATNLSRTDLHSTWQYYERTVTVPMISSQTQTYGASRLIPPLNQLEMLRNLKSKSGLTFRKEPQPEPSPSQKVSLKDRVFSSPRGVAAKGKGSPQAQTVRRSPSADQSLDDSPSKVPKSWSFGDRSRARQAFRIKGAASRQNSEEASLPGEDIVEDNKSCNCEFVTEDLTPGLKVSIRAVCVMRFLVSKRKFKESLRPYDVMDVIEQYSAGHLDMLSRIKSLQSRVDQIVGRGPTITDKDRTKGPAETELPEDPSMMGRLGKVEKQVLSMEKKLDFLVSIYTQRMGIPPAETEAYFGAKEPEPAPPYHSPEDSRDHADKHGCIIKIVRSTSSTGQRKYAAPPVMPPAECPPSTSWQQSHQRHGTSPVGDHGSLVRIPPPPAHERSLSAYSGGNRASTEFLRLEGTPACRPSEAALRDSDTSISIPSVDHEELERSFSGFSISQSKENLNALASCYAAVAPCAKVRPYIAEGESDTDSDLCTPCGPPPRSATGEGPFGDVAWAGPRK
KCNQ1 KCNE1 spec – selectivity of KCNQ1 inhibitors: inhibition of human KCNQ1/KCNE1 channel; KCNQ1/KCNE1 cells, FluxOR thallium flux fluorescence; inhibition, % at 10 µM; shares compounds with KCNQ1 inh; 1,600 tested, 77% active;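 active = mean percent inhibition of duplicate wells above the buffer-only control mean plus 3 SD of those controls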
Hits are given with their value; . = inactive; / = not tested or not shown; + = active, no number. Sampled rows, rich in hits. Any-hit rate of the full collection: about 3.8%.

SMILES	KCNK9 block	KCNK3 inh	Kir21 inh	KCNQ1 pot	hERG rescue	KCNQ1 inh	KCNQ1 block val	CHO KCNQ1 ctr	KCNQ2 inh	KCNQ1 KCNE1 spec	others
O=S(=O)(Nc1nc2ccccc2nc1N1CCN(c2ccccc2)CC1)c1ccc(F)cc1	.	.	.	.	.	10	78.5	.	69.3%	62.0%
COc1ccc(C(CNC(=O)C(C)Oc2ccc(Br)cc2)N2CCCCC2)cc1 (centres undefined)	/	.	/	/	/	/	/	/	/	/
COc1ccccc1NC(=O)N(Cc1ccccc1)c1ccccn1	.	.	.	.	.	7	95	.	85%	102%	KCNQ1 APC inh=.
Cc1nc2cc(NCc3ccccc3O)ccc2n1Cc1ccccc1	.	.	.	.	.	8	50	.	.	43%
C#CCn1c(S(=O)(=O)Cc2ccccc2Cl)nc(-c2ccccc2)c1-c1ccccc1	.	.	.	.	.	.	/	/	/	/
Clc1ccc(-c2cc3ccccc3nc2N2CCCC2)cc1	.	.	.	.	.	12	130.0	.	82.7%	167.0%	KCNQ1 APC inh=.
COc1ccc(N(CC(=O)Nc2cc([N+](=O)[O-])ccc2C)S(C)(=O)=O)cc1OC	.	.	.	.	.	.	/	/	/	/
O=C(O)/C=C/c1ccc(OCc2cccc(F)c2)cc1	.	.	.	.	.	.	/	/	/	/
COc1ccc(N=C2NC(=O)S/C2=C\c2ccc(N(C)C)cc2)cc1	.	.	.	.	.	7	60.5	0.376	66.3%	105.5%
COc1ccc(C(=O)Nc2cccc3ccccc23)cc1	.	.	.	.	.	.	/	/	/	/
COc1ccc(C(=O)c2sc3nc(C)cc(-c4cccs4)c3c2N)cc1OC	.	.	.	.	.	7	199	0.2	.	.
S=C(NCCSCc1ccc(Cl)c(Cl)c1)Nc1ccccc1	.	.	.	.	.	11	76	.	80%	65%
O=C(O)C(C1CCCCC1)C1(O)CCCC1 (centres undefined)	/	.	/	/	/	/	/	/	/	/
O=C(c1ccco1)N1CCN(c2ncnc3scc(-c4cccs4)c23)CC1	.	.	.	.	.	.	/	/	/	/
CC(OC(=O)c1ccc(Cl)c(S(=O)(=O)N2CCOCC2)c1)C(=O)Nc1ccc(S(N)(=O)=O)cc1 (centres undefined)	.	.	.	.	.	.	/	/	/	/
Cc1cc(S(=O)(=O)NCCC2=CCCCC2)ccc1Br	.	.	.	.	.	7	.	.	68%	82%
O=S(=O)(Nc1c(O)ccc2ccccc12)c1ccc(F)cc1	.	.	.	.	.	10	42	.	.	55%
CC(C)c1cccc(C(C)C)c1NC(=O)CN(C)C1CCS(=O)(=O)C1 (centres undefined)	/	.	/	/	/	/	/	/	/	/
COc1ccc(NCc2nc3ccccc3n2C)cc1	.	.	.	.	.	.	/	/	/	/
NS(=O)(=O)c1cccc(NC(=O)Nc2ccc(Cl)cc2)c1	.	.	.	.	.	8	137.0	.	101.0%	108.5%	KCNQ1 APC inh=.
S=C(NCCSCc1ccc(Cl)cc1Cl)Nc1ccccc1	.	.	.	.	.	6	48	.	111%	36%
O=C(O)CC(=O)Nc1cc(Cl)ccc1O	.	.	.	.	.	.	/	/	/	/
CCOC(=O)C1=C(N)Oc2ccc3ccccc3c2C1c1cccc(O)c1 (centres undefined)	.	.	.	.	.	6	115.5	.	122.3%	123.0%	KCNQ1 APC inh=.
Cc1ccc(-c2cc(-c3ccccc3)c(C#N)c(N)n2)o1	.	.	.	.	.	6	34	.	.	48%
N#CC(c1ccccc1)(c1ncc(C(F)(F)F)cc1Cl)N1CCOCC1 (centres undefined)	.	.	.	.	.	6	74.5	.	99.0%	84.0%
SMILES	KCNK9 block	KCNK3 inh	Kir21 inh	KCNQ1 pot	hERG rescue	KCNQ1 inh	KCNQ1 block val	CHO KCNQ1 ctr	KCNQ2 inh	KCNQ1 KCNE1 spec	others
CCCCn1c(N)c(N(CC(C)C)C(=O)CCCSc2nncs2)c(=O)[nH]c1=O	.	.	.	.	.	.	/	/	/	/
CC1(c2nnc(-c3ccc(F)cc3)o2)CC(c2c(Cl)cccc2Cl)=NO1 (centres undefined)	.	.	.	.	.	.	/	/	/	/
O=C(COC(=O)C12CC3CC(CC(Br)(C3)C1)C2)Nc1ccc2[nH]c(=O)[nH]c2c1	.	.	.	.	.	.	/	/	/	/
O=C(c1cccnc1)N1CCC(Oc2ccc(C(=O)N3CCCC(O)C3)cc2)CC1 (centres undefined)	.	.	.	.	.	.	/	/	/	/
CC(C)(C)c1csc(NC(=O)C2COc3ccccc3O2)n1 (centres undefined)	.	.	.	.	.	7	68.5	.	59.7%	80.5%
CCCCSc1nnc(-c2ccc(C)cc2)c2ccccc12	-7.08	.	.	.	.	11	153.5	.	103.0%	175.0%	KCNQ1 APC inh=.
O=C(c1ccco1)N1CCCC(c2nc3c(nnn3Cc3ccccc3)c(=O)[nH]2)C1 (centres undefined)	.	.	.	.	.	.	/	/	/	/
Cc1cc(C)c(O)c(-c2cc(C(=O)Nc3ccc(S(=O)(=O)N4CCOCC4)cc3)[nH]n2)c1	.	.	.	.	.	6	133	0.37	94%	+
COC(=O)CC(NC(=O)Nc1ccccc1F)c1ccc2c(c1)OCO2 (centres undefined)	.	.	.	.	.	.	/	/	/	/
C=CCSc1nc2c(c(C3CC=CCC3)c1C#N)CCC2 (centres undefined)	-7.69	.	.	.	.	6	87.5	.	101.3%	143.0%	KCNQ1 APC inh=.
Cc1noc(C)c1COc1cccc(C(=O)OC(C)C#N)c1 (centres undefined)	.	.	.	.	.	.	/	/	/	/
COc1cc(NC(=O)c2ccccc2)c(OC)cc1NC(=O)Cc1ccc(C)cc1	.	.	.	.	.	.	/	/	/	/
CC(=O)c1cccc(NC(=O)N2CCCC2C(=O)NCc2ccc3c(c2)OCO3)c1 (centres undefined)	.	.	.	.	.	7	.	.	.	.
Cc1cc(C)n(C(=O)/C(C#N)=N\Nc2ccccc2[N+](=O)[O-])n1	.	.	.	.	.	.	/	/	/	/
O=C1c2ccccc2C(=O)N1CSc1nnc2c3ccccc3n(CCc3ccccc3)c2n1	.	.	.	.	.	6	42	.	78%	.
CCOc1ccc(C2CC(c3cccc(OC)c3OC)n3nnnc3N2)cc1Cl (centres undefined)	.	.	.	.	.	7	.	.	59%	.
O=C(Nc1ccc(Br)cc1)c1ccc(F)c(S(=O)(=O)NCc2cccs2)c1	.	.	.	.	.	7	140.5	.	92.3%	130.0%
Cc1onc(-c2ccccc2)c1CNC(=O)Nc1cccc(Cl)c1	.	.	.	.	.	7	75.5	.	74.3%	79.0%
COc1ccc(OC)c(NC2=C(Cl)C(=O)N(Cc3ccccc3)C2=O)c1	.	.	.	.	.	.	/	/	/	/
